Converted amounts (≈) assume the structure as drawn. Values belong to the compound of their own block, whether it stands above or below them.
Legend:
Escherichia coli = assay: Antimicrobial activity against Escherichia coli DSM 1103 after 22 hrs by resazurin dye based spectrophotometry; format: functional; settings: DSM 1103, 22 h
How it was run: (§1)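 2-fold broth microdilution in Mueller–Hinton medium; peptide stocks 1024 μg/mL in 50% ethanol. Exponential-phase cultures diluted to OD550 0.2, then 1:100 (B. subtilis) or 1:1000 (E. coli), giving 5 × 10^5 CFU/mL per well. Incubated 22 h, 37 °C, static; then resazurin (0.2 mg/mL solution) added for 2 h at 37 °C, read visually and spectrophotometrically. Tested in both photoforms.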

[1] = Therapeutic index, ratio of HC50 for human RBC to MIC for Escherichia coli DSM 1103; format: toxicity; settings: human red blood cells versus Escherichia coli DSM 1103
How it was run: (§2)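 Ratio of HC50 (RBC) to HeLa IC50 or to MIC against B. subtilis or E. coli; values measured in mg/mL and recalculated to μM, 2-fold dilution without curve fitting, accuracy within a factor of 2.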

[2] = Therapeutic index, ratio of HC50 for human RBC to MIC for Bacillus subtilis DSM 347; format: toxicity; settings: human red blood cells versus Bacillus subtilis DSM 347; how it was run: as §2
[3] = Selective ratio of HC50 for human RBC to IC50 for human HeLa cells; format: toxicity; settings: human red blood cells versus HeLa cells; how it was run: as §2
[4] = Hemolytic activity against human RBC assessed as hemolysis after 30 mins by colorimetric method; format: ADME, cell-based, Erythrocyte; settings: human red blood cells (erythrocytes)
How it was run: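 Human erythrocytes washed twice in isotonic 172 mM Tris-HCl, pH 7.6; peptides dissolved in DMSO, diluted in buffer, two independent 10-step 2-fold series from 256 or 192 μg/mL. HC50 extrapolated as 50% hemolysis concentration.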

HeLa = assay: Cytotoxicity against human HeLa cells assessed as reduction in cell viability after 24 hrs by MTT assay; format: functional, cell-based
How it was run: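 HeLa cells seeded at about 5 × 10^4 cells/mL in DMEM with 10% FBS, 2 mM glutamine, gentamicin; 24 h adaptation (37 °C, 5% CO2), then 24 h peptide exposure. MTT 4 h, formazan in DMSO read at 570 nm. 2-fold series 256–0.5 (open) or 512–1 μg/mL (closed), four repetitions; IC50 extrapolated from killing curves. Closed form handled in dim light.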

Bacillus subtilis = assay: Antimicrobial activity against Bacillus subtilis DSM 347 after 22 hrs by resazurin dye based spectrophotometry; format: functional; settings: DSM 347, 22 h; how it was run: as §1

Structure (SMILES): Cc1sc2cc1C1=C(CCC1)c1cc(sc1C)C(=O)[C@H]1CCCN1C(=O)[C@H](C(C)C)NC(=O)[C@H](CCCCN)NC(=O)[C@H](C(C)C)NC(=O)[C@H](CC(C)C)NC(=O)[C@@H](CCCCN)NC(=O)[C@@H]1CCCN1C(=O)[C@@H](Cc1ccccc1)NC(=O)[C@H](C(C)C)NC(=O)[C@H](CCCCN)NC(=O)[C@H](CC(C)C)NC(=O)[C@H](CCCCN)NC(=O)[C@H](C(C)C)NC2=O
- MIC (Escherichia coli): 9 µM (≈ 15.9 µg/mL)
- selectivity ratio [1]: 0.1
- selectivity ratio [2]: 1
- selectivity ratio [3]: 0.3
- HC50 at 0.5 h [4]: 1 µM
- IC50 (HeLa): 3 µM
- MIC (Bacillus subtilis): 1 µM (≈ 1.76 µg/mL)

Structure (SMILES): CC(C)C[C@@H]1NC(=O)[C@H](CCCCN)NC(=O)[C@H](C(C)C)NC(=O)C2=CC3=C4CCCC4=C4C=C(S[C@]4(C)[C@@]3(C)S2)C(=O)[C@H]2CCCN2C(=O)[C@H](CC(C)C)NC(=O)[C@H](CCCCN)NC(=O)[C@H](C(C)C)NC(=O)[C@H](CCCCN)N(C)C(=O)[C@@H](Cc2ccccc2)NC1=O
- MIC (Escherichia coli): 95 µM (≈ 129 µg/mL)
- selectivity ratio [1]: 0.2
- selectivity ratio [2]: 7.3
- selectivity ratio [3]: 0.9
- HC50 at 0.5 h [4]: 22 µM
- IC50 (HeLa): 24 µM
- MIC (Bacillus subtilis): 3 µM (≈ 4.06 µg/mL)

Structure (SMILES): CC(C)C[C@@H]1NC(=O)[C@H](CCCCN)NC(=O)[C@H](C(C)C)NC(=O)C2=CC3=C4CCCC4=C4C=C(S[C@]4(C)[C@@]3(C)S2)C(=O)[C@H]2CCCN2C(=O)[C@H](CC(C)C)NC(=O)[C@H](CCCCN)NC(=O)[C@H](C(C)C)NC(=O)[C@H](CCCCN)NC(=O)[C@H](CC(C)C)NC(=O)[C@@H]2CCCN2C(=O)[C@@H](Cc2ccccc2)NC(=O)[C@H](C(C)C)NC(=O)[C@H](CCCCN)NC1=O
- MIC (Escherichia coli): 36 µM (≈ 64 µg/mL)
- selectivity ratio [1]: 1
- selectivity ratio [2]: 37
- selectivity ratio [3]: 1.3
- HC50 at 0.5 h [4]: 37 µM
- IC50 (HeLa): 28 µM
- MIC (Bacillus subtilis): 1 µM (≈ 1.78 µg/mL)

Structure (SMILES): CC(C)C[C@@H]1NC(=O)[C@H](CCCN)NC(=O)[C@H](C(C)C)NC(=O)C2=CC3=C4CCCC4=C4C=C(S[C@]4(C)[C@@]3(C)S2)C(=O)[C@H]2CCCN2C(=O)[C@H](C)NC(=O)[C@H](CCCN)NC(=O)[C@H](C(C)C)NC(=O)[C@@H]2CCCN2C(=O)[C@@H](Cc2ccccc2)NC1=O
- MIC (Escherichia coli): 207 µM (≈ 256 µg/mL)
- selectivity ratio [1]: 0.2
- selectivity ratio [2]: 3.5
- selectivity ratio [3]: 1.2
- HC50 at 0.5 h [4]: 45 µM
- IC50 (HeLa): 39 µM
- MIC (Bacillus subtilis): 13 µM (≈ 16.1 µg/mL)

Structure (SMILES): CC(C)C[C@@H]1NC(=O)[C@H](CCCCN)NC(=O)[C@H](C(C)C)NC(=O)C2=CC3=C4CCCC4=C4C=C(S[C@]4(C)[C@@]3(C)S2)C(=O)[C@H]2CCCN2C(=O)[C@H](CC(C)C)NC(=O)[C@H](CCCCN)NC(=O)[C@H](C(C)C)NC(=O)[C@H](CCCCN)NC(=O)[C@H](CC(C)C)NC(=O)[C@H](CCCCN)N(C)C(=O)[C@@H](Cc2ccccc2)NC(=O)[C@H](C(C)C)NC(=O)[C@H](CCCCN)NC1=O
- MIC (Escherichia coli): 9 µM (≈ 16.4 µg/mL)
- selectivity ratio [1]: 1
- selectivity ratio [2]: 9
- selectivity ratio [3]: 0.5
- HC50 at 0.5 h [4]: 9 µM
- IC50 (HeLa): 18 µM
- MIC (Bacillus subtilis): 1 µM (≈ 1.82 µg/mL)

Now from value to compound, other results behind:

- MIC (Escherichia coli): 47 µM (≈ 63.6 µg/mL)
- MIC (Bacillus subtilis): 3 µM (≈ 4.06 µg/mL)
Structure (SMILES): Cc1sc2cc1C1=C(CCC1)c1cc(sc1C)C(=O)[C@H]1CCCN1C(=O)[C@H](CC(C)C)NC(=O)[C@H](CCCCN)NC(=O)[C@H](C(C)C)NC(=O)[C@H](CCCCN)N(C)C(=O)[C@@H](Cc1ccccc1)NC(=O)[C@H](CC(C)C)NC(=O)[C@H](CCCCN)NC(=O)[C@H](C(C)C)NC2=O
- selectivity ratio [1]: 0.1
- selectivity ratio [2]: 1.3
- selectivity ratio [3]: 1.3
- HC50 at 0.5 h [4]: 4 µM
- IC50 (HeLa): 3 µM

- MIC (Escherichia coli): 18 µM (≈ 32.8 µg/mL)
- MIC (Bacillus subtilis): 4 µM (≈ 7.29 µg/mL)
Structure (SMILES): Cc1sc2cc1C1=C(CCC1)c1cc(sc1C)C(=O)[C@H]1CCCN1C(=O)[C@H](CC(C)C)NC(=O)[C@H](CCCCN)NC(=O)[C@H](C(C)C)NC(=O)[C@H](CCCCN)NC(=O)[C@H](CC(C)C)NC(=O)[C@H](CCCCN)N(C)C(=O)[C@@H](Cc1ccccc1)NC(=O)[C@H](C(C)C)NC(=O)[C@H](CCCCN)NC(=O)[C@H](CC(C)C)NC(=O)[C@H](CCCCN)NC(=O)[C@H](C(C)C)NC2=O
- selectivity ratio [1]: 0.1
- selectivity ratio [2]: 0.3
- selectivity ratio [3]: 0.5
- HC50 at 0.5 h [4]: < 1 µM
- IC50 (HeLa): 2 µM

- MIC (Escherichia coli): 41 µM (≈ 64.2 µg/mL)
- MIC (Bacillus subtilis): 2 µM (≈ 3.13 µg/mL)
Structure (SMILES): Cc1sc2cc1C1=C(CCC1)c1cc(sc1C)C(=O)[C@H]1CCCN1C(=O)[C@H](C(C)C)NC(=O)[C@H](CCCCN)NC(=O)[C@H](CC(C)C)NC(=O)[C@H](CCCCN)NC(=O)[C@@H]1CCCN1C(=O)[C@@H](Cc1ccccc1)NC(=O)[C@H](CCCCN)NC(=O)[C@H](C(C)C)NC(=O)[C@H](CCCCN)NC(=O)[C@H](CC(C)C)NC2=O
- selectivity ratio [1]: 2
- selectivity ratio [2]: 41
- selectivity ratio [3]: 2
- HC50 at 0.5 h [4]: 82 µM
- IC50 (HeLa): 41 µM
